# Measurements taken from ChEMBL document CHEMBL3608288, “Novel Chalcone-Thiazole Hybrids as Potent Inhibitors of Drug Resistant Staphylococcus aureus” (ACS Med Chem Lett, 2015).
# Active and inactive are the calls of the source. No cut-off for these calls is given here.
# Columns and labels:
# Staphylococcus aureus [1] = test: Antibacterial activity against […] Staphylococcus aureus ATCC 29213 in neutropenic BALB/C mouse septicemia model assessed as reduction in bacterial burden in liver at 15 mg/kg, ip administered twice at 3 hrs interval measured after 24 hrs; assay type: functional, organism-based
# Method in brief: (§1)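 BALB/c mice were made neutropenic with cyclophosphamide (150 mg/kg) and then infected intraperitoneally with S. aureus ATCC 29213. From 3 h post-infection, compound was injected at 15 mg/kg twice, 3 h apart. At 24 h, spleen, kidney and liver were crushed and plated on TH plates for CFU. Data from three independent experiments were pooled; P by ANOVA on ranks.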
# L929 [2] = test: Cytotoxicity against mouse L929 cells assessed as cell viability at <= MIC by MTT assay; assay type: cell-based
# Method in brief: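 Mouse fibroblast L929 cells were exposed to the compound. Viability was read by MTT conversion to blue formazan, measured at 550 nm.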
# Staphylococcus aureus [3] = test: Antibacterial activity against […] Staphylococcus aureus ATCC 29213 in neutropenic BALB/C mouse septicemia model assessed as reduction in bacterial burden in spleen at 15 mg/kg, ip administered twice at 3 hrs interval measured after 24 hrs; assay type: functional, organism-based; method in brief: as §1
# Cryptococcus neoformans = test: Antifungal activity against Cryptococcus neoformans after 16 hrs by microtiter broth dilution method; assay type: functional
# [4] = Hemolytic activity in human RBC at 100 ug/ml after 1 hr; settings: erythrocyte
# Aspergillus fumigatus = test: Antifungal activity against Aspergillus fumigatus after 16 hrs by microtiter broth dilution method; assay type: functional
# Klebsiella pneumoniae = test: Antibacterial activity against Klebsiella pneumoniae ATCC 27736 after 16 hrs by microtiter broth dilution method; assay type: functional; settings: ATCC 27736, 16 h
# Escherichia coli = test: Antibacterial activity against Escherichia coli ATCC 9637 after 16 hrs by microtiter broth dilution method; assay type: functional; settings: W
# Sporothrix schenckii = test: Antifungal activity against Sporothrix schenckii after 16 hrs by microtiter broth dilution method; assay type: functional
# Staphylococcus aureus [5] = test: Antibacterial activity against methicillin-resistant Staphylococcus aureus ATCC 700699 after 16 hrs by microtiter broth dilution method; assay type: functional; settings: ATCC 700699, 16 h
# Staphylococcus aureus [6] = test: Antibacterial activity against […] Staphylococcus aureus ATCC 29213 after 16 hrs by microtiter broth dilution method; assay type: functional; settings: ATCC 29213, 16 h
# Staphylococcus aureus [7] = test: Antibacterial activity against […] Staphylococcus aureus ATCC 29213 assessed as reduction in log10CFU measured at 24 hrs; assay type: functional, organism-based
# Method in brief: (§2)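 Aliquots were taken at regular time points and plated for CFU counts. Reduction in log10 CFU was taken against a no-drug control.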
# Staphylococcus aureus [8] = test: Antibacterial activity against Staphylococcus aureus ATCC 25923 after 16 hrs by microtiter broth dilution method; assay type: functional; settings: ATCC 25923, 16 h
# Staphylococcus aureus [9] = test: Antibacterial activity against […] Staphylococcus aureus ATCC 29213 in neutropenic BALB/C mouse septicemia model assessed as increase in mouse survival at 15 mg/kg, ip administered twice at 3 hrs interval; assay type: functional, organism-based
# Candida parapsilosis = test: Antifungal activity against Candida parapsilosis ATCC 22019 after 16 hrs by microtiter broth dilution method; assay type: functional; settings: Lodderomyces parapsilosis, ATCC 22019, 16 h
# [10] = tested on: Trichophyton mentagrophytes; test: Antifungal activity against Trichophyton mentagrophytes after 16 hrs by microtiter broth dilution method; assay type: functional
# Pseudomonas aeruginosa = test: Antibacterial activity against Pseudomonas aeruginosa ATCC BAA-427 after 16 hrs by microtiter broth dilution method; assay type: functional; settings: ATCC BAA-427, 16 h
# Candida albicans = test: Antifungal activity against Candida albicans after 16 hrs by microtiter broth dilution method; assay type: functional
# Staphylococcus aureus [11] = test: Antibacterial activity against […] Staphylococcus aureus ATCC 29213 assessed as reduction in log10CFU at 1x MIC and 10x MIC measured at 24 hrs relative to control; assay type: functional; method in brief: as §2
# Staphylococcus aureus [12] = test: Antibacterial activity against […] Staphylococcus aureus ATCC 29213 in neutropenic BALB/C mouse septicemia model assessed as reduction in bacterial burden in kidney at 15 mg/kg, ip administered twice at 3 hrs interval measured after 24 hrs; assay type: functional, organism-based; method in brief: as §1
# Staphylococcus aureus [13] = test: Antibacterial activity against methicillin/gentamicin-resistant Staphylococcus aureus ATCC 33592 after 16 hrs by microtiter broth dilution method; assay type: functional; settings: ATCC 33592, 16 h
# L929 [14] = test: Cytotoxicity against mouse L929 cells assessed as induction of morphological changes at 1 x MIC after 24 hrs by Giemsa staining-based phase contrast microscopic analysis; assay type: cell-based; settings: l929, 24 h
# Method in brief: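 L929 fibroblasts were incubated with the compound for 24 h, then Giemsa-stained. Morphology was compared with untreated control cells under phase contrast microscopy for appearance, transparency and attachment to the well surface.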
smiles,measurement,setting,value
COc1ccc(-c2csc(/N=C/c3cc(/C=C/C(=O)c4ccc(C)cc4)cc(C(C)(C)C)c3O)n2)cc1OC,Activity,Staphylococcus aureus [1],Active
same,Activity,L929 [2],Non-toxic
same,Activity,Staphylococcus aureus [3],Active
same,MIC,Cryptococcus neoformans,> 92.5 µM
same,Activity,[4],Non-toxic
same,MIC,Aspergillus fumigatus,> 92.5 µM
same,MIC,Klebsiella pneumoniae,> 92.5 µM
same,MIC,Escherichia coli,> 92.5 µM
same,MIC,Sporothrix schenckii,> 92.5 µM
same,MIC,Staphylococcus aureus [5],11.6 µM
same,MIC,Staphylococcus aureus [6],5.8 µM
same,Activity,Staphylococcus aureus [7],Dose-dependent effect
same,MIC,Staphylococcus aureus [8],5.8 µM
same,Activity,Staphylococcus aureus [9],Active
same,MIC,Candida parapsilosis,> 92.5 µM
same,MIC,[10],> 92.5 µM
same,MIC,Pseudomonas aeruginosa,> 92.5 µM
same,MIC,Candida albicans,> 92.5 µM
same,Activity,Staphylococcus aureus [11],10 log10CFU/ml
same,Activity,Staphylococcus aureus [12],inactive
same,MIC,Staphylococcus aureus [13],1.4 µM
same,Activity,L929 [14],Non-toxic
